Data on eleven compounds can be found in ChEMBL document CHEMBL1287654, “Anticancer activity of N-bis(trifluoromethyl)alkyl-N'-(polychlorophenyl) and N'-(1,2,4-triazolyl) ureas” (2010).

What all share (assay type): functional
One test has as its system NCI-H460. Description: Growth inhibition of human NCI-H460 cells assessed as cell growth at 100 uM after 48 hrs by sulforhodamine B assay relative to control. The following applies: NCI-H460, 48 h, read-out: Activity. The method, boiled down: (§1)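 One-dose pre-test on MCF7, NCI-H460 and SF-268. Cells were inoculated and pre-incubated on a microtiter plate, then given a single 10^-4 M dose and incubated 48 h. Growth was read spectrophotometrically and expressed as percent of untreated control cells; negative values indicate cell kill.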
In general terms: The SRB assay estimates cell density from bound dye.

The subject of test [1] is MCF7. Description: Growth inhibition of human MCF7 cells assessed as cell growth at 100 uM after 48 hrs by sulforhodamine B assay relative to control. As to conditions: MCF7, 48 h, read-out: Activity. The method, boiled down: as §1
The test system of test [2] is SF-268. Description: Growth inhibition of human SF268 cells assessed as cell growth at 100 uM after 48 hrs by sulforhodamine B assay relative to control. The following applies: SF-268, 48 h, read-out: Activity. In short, it runs like this: as §1
The next test deals with HOP-62. Description: Growth inhibition of human HOP62 cells after 48 hrs by sulforhodamine B assay. As to conditions: HOP-62, 48 h. In short, it runs like this: (§2)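 NCI 60-cell-line main test over a five-log dose range. GI50 is the molar concentration giving half-growth inhibition, reported as log molar. Subpanel values are median GI50 across that subpanel's lines. Where 50% inhibition was not reached within the tested interval, the highest tested concentration was used.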

In the next test the test system is COLO 205. The test can be described thus: Growth inhibition of human COLO205 cells after 48 hrs by sulforhodamine B assay. The following applies: COLO 205, 48 h. In short, it runs like this:
as §2

Test [3] deals with SF-268. Description: Growth inhibition of human SF268 cells after 48 hrs by sulforhodamine B assay. As to conditions: SF-268, 48 h. The method, boiled down:
as §2

For the next test, the system named is SF-539. The test can be described thus: Growth inhibition of human SF539 cells after 48 hrs by sulforhodamine B assay. The following applies: SF-539, 48 h. The method, boiled down: as §2
In the next test the test system is SNB-75. Description: Growth inhibition of human SNB75 cells after 48 hrs by sulforhodamine B assay. As to conditions: SNB-75, 48 h. In short, it runs like this: (§3)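 NCI 60-cell-line main screen across nine tumor types, with five log dose range per compound. GI50 is the molar concentration giving half growth inhibition, reported as the log of the molar concentration that inhibits 50% net cell growth.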

In a further test the test system is OVCAR-3. The test can be described thus: Growth inhibition of human OVCAR-3 cells after 48 hrs by sulforhodamine B assay. The following applies: OVCAR-3, 48 h. The method, boiled down:
as §2

In the next test the test system is A498. Description: Growth inhibition of human A498 cells after 48 hrs by sulforhodamine B assay. The following applies: A498, 48 h. The method, boiled down: as §2
The next test has as its system SN12C. Description: Growth inhibition of human SN12C cells after 48 hrs by sulforhodamine B assay. In short, it runs like this: as §3
In test [4] the test system is MCF7. The test can be described thus: Growth inhibition of human MCF7 cells after 48 hrs by sulforhodamine B assay. As to conditions: MCF7, 48 h. In short, it runs like this: as §2
In the next test the test system is NCI/ADR-RES. The test can be described thus: Growth inhibition of human NCI/ADR-RES cells after 48 hrs by sulforhodamine B assay. The method, boiled down:
as §2

Test [5] is described as follows: Growth inhibition of human leukemia cell after 48 hrs by sulforhodamine B assay. In short, it runs like this: (§4)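 Subpanel median growth inhibitory concentration: the average sensitivity of each tumor-type subpanel of the NCI 60-cell-line panel, derived from per-cell-line GI50 values. GI50 values came from a five log dose range and are expressed as log molar concentration for 50% net growth inhibition.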

Test [6] is described as follows: Growth inhibition of human non-small lung cancer cell after 48 hrs by sulforhodamine B assay. As to conditions: Cancer cell lines. The method, boiled down:
as §4

A short description of test [7]: Growth inhibition of human colon cancer cell after 48 hrs by sulforhodamine B assay. The following applies: Cancer cell lines. The method, boiled down:
as §4

A short description of test [8]: Growth inhibition of human CNS cancer cell after 48 hrs by sulforhodamine B assay. The following applies: Cancer cell lines. In short, it runs like this:
as §2

A short description of test [9]: Growth inhibition of human melanoma cell after 48 hrs by sulforhodamine B assay. The method, boiled down: as §4
The nature of test [10]: Growth inhibition of human ovarian cancer cell after 48 hrs by sulforhodamine B assay. The following applies: Cancer cell lines. The method, boiled down: as §4
A short description of test [11]: Growth inhibition of human renal cancer cell after 48 hrs by sulforhodamine B assay. As to conditions: Cancer cell lines. The method, boiled down: as §4
Test [12] in a line: Growth inhibition of human prostate cancer cell after 48 hrs by sulforhodamine B assay. The following applies: Cancer cell lines. The method, boiled down: as §4
A short description of test [13]: Growth inhibition of human breast cancer cell after 48 hrs by sulforhodamine B assay. As to conditions: Cancer cell lines. In short, it runs like this: as §4
The next test has as its system HCT-15. The test can be described thus: Growth inhibition of human HCT15 cells after 48 hrs by sulforhodamine B assay. As to conditions: HCT-15, 48 h. In short, it runs like this:
as §2

A further test deals with UACC-62. The test can be described thus: Growth inhibition of human UACC62 cells after 48 hrs by sulforhodamine B assay. As to conditions: UACC-62, 48 h. The method, boiled down:
as §3

A further test deals with BT-549. The test can be described thus: Growth inhibition of human BT549 cells after 48 hrs by sulforhodamine B assay. The following applies: BT-549, 48 h. In short, it runs like this:
as §2

For another test, the system named is A549. Description: Growth inhibition of human A549 cells after 48 hrs by sulforhodamine B assay. The following applies: A549, 48 h. In short, it runs like this:
as §2

The test system of another test is NCI-H226. Description: Growth inhibition of human NCI-H226 cells after 48 hrs by sulforhodamine B assay. The following applies: NCI-H226, 48 h. The method, boiled down: as §2
Another test concerns SK-MEL-2. Description: Growth inhibition of human SK-MEL-2 cells after 48 hrs by sulforhodamine B assay. As to conditions: SK-MEL-2, 48 h. In short, it runs like this: as §2
Another test deals with UACC-257. The test can be described thus: Growth inhibition of human UACC257 cells after 48 hrs by sulforhodamine B assay. The following applies: UACC-257, 48 h. The method, boiled down: as §3
Another test deals with 786-0. Description: Growth inhibition of human 786-0 cells after 48 hrs by sulforhodamine B assay. The following applies: 786-0, 48 h. The method, boiled down: as §2
Another test has as its system MDA-MB-435. The test can be described thus: Growth inhibition of human MDA-MB-435 cells after 48 hrs by sulforhodamine B assay. As to conditions: MDA-MB-435, 48 h. The method, boiled down:
as §2

Broadly, the GI50 is the concentration at which growth is held to half of that of the control. Read a high GI50 as less potent growth inhibition.

With `CCC(NC(=O)Nc1c(Cl)cccc1Cl)(C(F)(F)F)C(F)(F)F`, the results for the growth at 100 µM in the test with NCI-H460, with MCF7 [1] and in the test on SF-268 [2] were 79%, 75% and 101%, respectively.

Consider `O=c1[nH]cc(F)c(=O)[nH]1` [FLUOROURACIL], for which the GI50 is 0.398 µM in the test with HOP-62; 0.158 µM in the test with COLO 205; 1.58 µM in the test on SF-268 [3]; 0.0631 µM in the test with SF-539; 79.4 µM with SNB-75; 0.0158 µM in the test with OVCAR-3. Moreover, the GI50 with A498 is 0.398 µM; in the test on SN12C, 0.501 µM; in the test with MCF7 [4], 0.0794 µM; in the test on NCI/ADR-RES, 0.316 µM; in [5], 0.562 µM; in test [6] it was 2 µM. Further, the GI50 in test [7] is 0.186 µM; in test [8] it was 1.35 µM; in [9], 0.933 µM; in test [10], 1.82 µM; in [11], 0.575 µM; in test [12], 0.912 µM. Also, halving of growth in [13] (GI50) required 1.38 µM.

On to `CCC(NC(=O)Nc1nnc[nH]1)(C(F)(F)F)C(F)(F)F`, for which the growth at 100 µM was found to be 86% in the test on NCI-H460, 102% with MCF7 [1] and 102% with SF-268 [2].

On to `CC(NC(=O)Nc1c(Cl)cccc1Cl)(C(F)(F)F)C(F)(F)F`, for which the growth at 100 µM with NCI-H460 was found to be 85%; in the test with MCF7 [1] it was 82%; in the test on SF-268 [2] it was 84%.

On to `CC(NC(=O)Nn1cnnc1)(C(F)(F)F)C(F)(F)F`, for which the growth at 100 µM with NCI-H460 came to 94%; with MCF7 [1], 81%; in the test with SF-268 [2], 105%.

On to `CC(NC(=O)Nc1nc2ccccc2s1)(C(F)(F)F)C(F)(F)F`, for which the GI50 with HOP-62 is 31.6 µM; with HCT-15, more than 100 µM; in the test with UACC-62, more than 100 µM; in the test on A498 it was 100 µM; with NCI/ADR-RES, more than 100 µM; in the test on BT-549 it was more than 100 µM. The GI50 in [5] is 21.9 µM; in test [6], 33.9 µM; in test [7], 42.7 µM; in test [8] it was 25.7 µM; in [9], 42.7 µM; in [10], 39.8 µM. Also, the values for the GI50 in test [11], in [12] and in test [13] were 28.2 µM, 56.2 µM and 50.1 µM, respectively.

Turning to `CCC(NC(=O)Nc1nc2ccccc2s1)(C(F)(F)F)C(F)(F)F`, the GI50 is 15.8 µM in the test with A549; 15.8 µM with NCI-H226; 15.8 µM in the test on SK-MEL-2; 20 µM in the test with UACC-257; 20 µM with 786-0; 15.8 µM in the test with MCF7 [4]. Further, the GI50 in the test on MDA-MB-435 was 20 µM; in [5] it was 22.9 µM; in test [6], 18.6 µM; in test [7] it was 18.6 µM; in test [8], 11.7 µM; in test [9], 17.4 µM. The GI50 in [10] was 17.8 µM; in test [11], 15.1 µM; in [12], 18.2 µM; in test [13], 18.2 µM.

Take `CC(NC(=O)Nc1c(Cl)cc(Cl)cc1Cl)(C(F)(F)F)C(F)(F)F`: the growth at 100 µM in the test on NCI-H460 was 103%; in the test with MCF7 [1] it was 89%; in the test with SF-268 [2] it was 96%.

For the compound `CC(NC(=O)Nc1nnc[nH]1)(C(F)(F)F)C(F)(F)F`, the growth at 100 µM with NCI-H460 was determined as 111%; in the test on MCF7 [1] it was 98%; in the test with SF-268 [2] it was 111%.

For the compound `CCC(NC(=O)Nc1c(Cl)cc(Cl)cc1Cl)(C(F)(F)F)C(F)(F)F`, the growth at 100 µM in the test with NCI-H460 was determined as 81%; with MCF7 [1] it was 88%; in the test on SF-268 [2], 98%.

On to `CCC(NC(=O)Nn1cnnc1)(C(F)(F)F)C(F)(F)F`, for which the growth at 100 µM in the test with NCI-H460 was 94%; with MCF7 [1], 84%; in the test with SF-268 [2], 105%.
